procasp7 counter = counter-screen for procaspase-3 activators: activators of human procaspase-7; P55210; recombinant procaspase-7, Ac-DEVD-pNA absorbance 405 nm; D23A/D198A/D206A triple mutant, cannot self-cleave; scale: DMSO 0, 5 µM enzyme 100; activation, % at 8.5 µM; 330,000 compounds, 0.093% hits;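 active = percent activation above the screen-wide mean plus 3 SD, cut at about 25% in these data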
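Assay system: Uncleavable procaspase-7 mutant enzyme / Input: 2 µM procaspase-7 mutant as dispensed / Dosing: single nominal 8.5 µM compound dose, 0.8% DMSO final / Timing: 1 h enzyme–compound preincubation and 2 h substrate reaction, both 25 °C / Detection: p-Nitroaniline absorbance at 405 nm, read at 0 and 120 min / Replication: singlicate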
proCasp3 act = activates human procaspase-3. P42574. recombinant procaspase-3 D3A, Ac-DEVD-pNA absorbance 405 nm. activation, % at 8.5 µM. 330,000 compounds, 0.11% hits. AID 463141;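 active = activation above the mean of all tested compounds plus 3 SD, cut at about 21% in these data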;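 note: 0% = DMSO alone and 100% = DMSO wells spiked with extra 5 µM PC-3 D3A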
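Technique: 405 nm absorbance of p-nitroaniline, reads at 0 and 120 min; Test system: Procaspase-3 D3A mutant; Incubation: 1 h enzyme-compound preincubation, then 2 h substrate reaction, 25 °C; Repeats: singlicate, each compound tested once; Benchmarks: low control DMSO wells, high control DMSO plus 5 µM PC-3 D3A.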
GRK2 inh = inhibitors of human GRK2 displacing RNA aptamer | P25098 | bead flow cytometry, FAM-aptamer displacement from GRK2 | inhibition of aptamer binding, % at 10 µM | 330,000 compounds, 0.59% hits | AID 488847;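 active = inhibition of aptamer binding above 40%, roughly 3 SD of noise, on plates passing a quality check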;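 note: median bead fluorescence of bound FAM aptamer so fluorescent compounds give negative values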
Target sequence (P25098 whole entry, looked up): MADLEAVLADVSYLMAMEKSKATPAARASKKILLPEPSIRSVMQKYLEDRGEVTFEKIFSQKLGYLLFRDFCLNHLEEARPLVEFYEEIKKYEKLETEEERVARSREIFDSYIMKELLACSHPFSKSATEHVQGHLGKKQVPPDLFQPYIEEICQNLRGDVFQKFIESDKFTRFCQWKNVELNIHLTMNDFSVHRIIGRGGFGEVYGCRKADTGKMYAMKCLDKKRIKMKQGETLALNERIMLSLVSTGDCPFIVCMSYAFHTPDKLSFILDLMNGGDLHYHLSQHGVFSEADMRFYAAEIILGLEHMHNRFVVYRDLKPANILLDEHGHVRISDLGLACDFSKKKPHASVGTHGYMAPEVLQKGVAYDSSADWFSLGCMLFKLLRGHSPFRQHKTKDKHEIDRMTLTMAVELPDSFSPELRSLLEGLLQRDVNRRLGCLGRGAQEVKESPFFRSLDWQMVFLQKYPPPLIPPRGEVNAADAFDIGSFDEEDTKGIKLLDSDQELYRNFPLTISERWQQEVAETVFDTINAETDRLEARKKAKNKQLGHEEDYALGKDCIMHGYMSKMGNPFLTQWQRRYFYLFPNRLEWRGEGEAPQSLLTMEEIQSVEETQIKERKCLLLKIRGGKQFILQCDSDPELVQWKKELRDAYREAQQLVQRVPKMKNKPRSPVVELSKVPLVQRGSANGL
Lipid droplet = hepatic lipid droplet formation modulation; AML12 mouse hepatocytes, oleate lipid droplets, BODIPY imaging; inhibition, % at 6.5 µM; 240,000 compounds, 0.4% hits;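 active = lipid droplet intensity inhibited by at least 50%, with more than 500 cells counted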
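Assay system: AML12 hepatocytes (mouse); Probe or stimulus: oleic acid at 100 µM to induce lipid droplet formation; Dosing: compound at 6.5 µM only; Schedule: compound with oleate, overnight; Detection: fluorescence imaging, 20x objective, two fields per well; Measure: % inhibition of lipid droplet signal.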
VLA-4 inh = inhibition in a human VLA-4 binding assay | inhibition, % (about 7 µM as worked out from the volumes in the protocol) | VLA-4 expressing cells, ligand binding flow cytometry | P13612 | 330,000 compounds, 0.2% hits; in the data active = inhibition above about 50%
JMJD2C inh = blocks human GASC-1 demethylase activity; Q9H3R0; GST-JMJD2C(1-420) H3K9me3 demethylation, DELFIA europium; inhibition, % at 2.35 µM; 330,000 compounds, 0.069% hits;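 active = more than half of a compound's replicate wells show inhibition beyond 50%, single wells judged on their own value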;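 note: signal counts dimethyl H3K9 product captured on neutravidin plate; 0% = median of DMSO wells and 100% = 0.3 times that DMSO median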
GRK2 inh confirm = confirmation of human GRK2 inhibitors displacing RNA aptamer. AID 504451. 2,000 compounds, 4% hits. shares compounds with GRK2 inh. bead-bound GRK2, FAM-aptamer displacement, flow cytometry. aptamer displacement, % at 10 µM;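 active = aptamer displacement above 40%, near three times the noise of non-fluorescent compounds, on plates passing quality checks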;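 note: negative values mostly reflect intrinsic compound fluorescence rather than true enhancement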
Aptamer quench = counter-screen for GRK2 aptamer inhibitors: fluorescent aptamer quenchers; 110 tested, under 10 active; fluorescence change (kMESF span), kMESF (concentration not given with the values); shares compounds with GRK2 inh; Fluorescent RNA aptamer beads, quenching, flow cytometry; active compounds read high; AID 504521;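 active = compounds whose bead fluorescence drops by more than 37 kMESF across the dose range, marking them as dye quenchers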
FAM quench CP1 = counter-screen for GRK2 aptamer inhibitors: fluorescent aptamer quenchers; fluorescence response (% of DMSO), % at 10 µM; Carboxyfluorescein RNA aptamer on beads, flow cytometry quenching; active compounds read low; shares compounds with GRK2 inh; 2,000 tested, under 10 active;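 active = compounds that quench the bead-bound fluorescent RNA probe, cutting fluorescence to under half of the solvent control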;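 note: counterscreen run without GRK2 so only probe quenching by compound is measured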
GRK2 confirm 2 = confirmation of human GRK2 inhibitors binding RNA aptamer site; shares compounds with GRK2 inh; bead-bound GRK2, FAM-aptamer displacement, flow cytometry; inhibition of aptamer binding, % at 10 µM; 360 tested, under 10 active;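 active = inhibition of aptamer binding above 40%, about triple the noise seen with nonglowing compounds, on plates passing quality control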;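 note: negative values mostly come from compounds that fluoresce themselves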
FAM quench CP2 = counter-screen for GRK2 binding hits: quenchers of fluorescent RNA aptamer; 360 tested, under 10 active; carboxyfluorescein RNA aptamer beads, flow cytometry quenching; active compounds read low; fluorescence response vs DMSO, % at 10 µM; shares compounds with GRK2 inh; AID 588494;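 active = response vs DMSO under 50%, meaning signal dropped by over half, treated as fluorescence quencher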;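 note: labelled aptamer on streptavidin beads without GRK2 as a quench counter-screen; 100% = bead fluorescence of DMSO wells and lower means quenching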
* hit, by the source's call; / = not tested or not shown. Shown are actives, neighbours in structure and some others; about 1.3% of the full set was active somewhere.

SMILES	procasp7 counter	proCasp3 act	GRK2 inh	Lipid droplet	VLA-4 inh	JMJD2C inh	GRK2 inh confirm	FAM quench CP1	others
Cn1c(=O)n(CC(N)=O)c2ccccc21	2.9	4.8	4.0	9.9	2.7	-12.9	/	/
O=C(N/N=C/c1ccc(Br)s1)c1ccc([N+](=O)[O-])cc1	-13.9	-2.8	78.0*	2.5	-0.3	7.9	-26.4	99.5
O=C1OCCN1C(=O)[C@H]1[C@H](c2ccc(F)cc2)C(c2ccccc2)=NN1c1ccccc1	-4.6	-3.1	0.0	/	/	/	/	/
O=C(c1ccco1)N1CCN(C(=S)Nc2ccccc2C(F)(F)F)CC1	-6.8	-5.9	0.0	46.6	-12.4	-7.2	/	/
O=C(O)C1Nc2c(Cl)cc(Cl)c(Cl)c2C2C=CCC12 (stereo unspecified)	-0.9	-5.7	59.0*	/	-2.8	3.4	5.5	136.3
COc1cc2oc3ccc(C#Cc4ccc(N)cc4)cc3c(=O)c2cc1OC	3.2	-4.5	2.0	/	-20.9	-1.3	/	/
O=C(CNC(=O)c1ccccc1)N/N=C/c1ccccc1Cl	10.2	-7.1	47.0*	-0.5	1.0	-15.7	-1.1	97.1
CCOC(=O)C1=C(CS(=O)(=O)c2ccccc2)NC(=O)NC1c1ccc(OC)c(OC)c1 (stereo unspecified)	0.4	-1.0	40.0	-19.8	14.1	-4.7	1.1	101.1
Cc1ccc(CNC(=O)c2cccc(OCc3c(C)noc3C)c2)cc1	4.8	2.5	1.0	/	3.8	7.4	-3.2	94.6
Cc1cccc(N2CC(C(=O)Nc3ccc(N4CCOCC4)cc3)CC2=O)c1C (stereo unspecified)	-11.4	2.1	0.0	/	23.9	-4.5	/	/
CCN(CC(=O)Nc1c(F)cccc1F)C(=O)/C=C/c1ccc2ccccc2n1	-5.7	7.1	94.0*	/	-3.9	-15.7	30.7	92.1
O=C(Nc1cccnc1)c1ccccc1Cl	0.6	-4.9	81.0*	-3.6	-7.8	-16.9	-1.9	97.4
O=C(N/N=C/c1ccc(Br)s1)c1ccccc1[N+](=O)[O-]	3.6	0.7	0.0	/	-4.6	21.8	/	/
Cc1cc(=O)n2nc(N3CCCC(C(=O)NCc4ccccc4C)C3)sc2n1 (stereo unspecified)	-5.4	-1.7	0.0	-2.3	-4.4	1.6	-2.6	97.0
CCc1cccc(C)c1NC(=O)CSc1n[nH]c(N)n1	-3.5	13.5	100.0*	/	7.6	5.1	-3.8	99.7
O=C(Nc1ccccn1)Nc1ccccc1[N+](=O)[O-]	-4.7	-6.5	13.0	-1.8	1.6	2.6	0.3	102.9
CC(C)N(Cc1nc(-c2ccccc2)no1)C(=O)C(Cl)(Cl)Cl	2.1	-0.8	0.0	6.7	11.5	-27.9	/	/
Cc1ccc(S(=O)(=O)N2CCCCC2)cc1C(=O)OC1CCCCC1=O (stereo unspecified)	3.1	-14.3	3.0	/	9.7	-0.4	/	/
COc1ccc(C(=O)NCC(C)(C)SCc2c(C)cc(C)cc2C)cc1	1.1	0.3	50.0*	/	18.8	2.7	-1.6	98.2
Cc1ccc(NC2c3ncccc3C(=O)N2Cc2ccc(F)cc2)cc1 (stereo unspecified)	-4.1	0.0	76.0*	/	2.0	1.6	-0.1	104.0
CCCCNC(=O)c1ccc(CS(=O)(=O)c2cccc(C(F)(F)F)c2)o1	1.4	-1.8	0.0	/	9.4	10.2	/	/
COc1ccc(Cl)cc1N1C(=O)[C@@H]2C(c3cccc(OC)c3OC)=NO[C@@H]2C1=O	12.5	5.3	6.0	/	0.0	14.2	/	/	GRK2 confirm 2=7.6;FAM quench CP2=102.0
Cc1cc(O)ccc1C1(c2ccc(O)cc2C)OC(=O)c2ccccc21	-1.0	4.5	0.0	-20.6	11.7	-1.7	/	/
CN(C)c1cccc(C(=O)Nc2nnc(Cc3ccccc3)s2)c1	-3.7	0.3	2.0	-2.2	-2.6	95.5	/	/
COC(=O)c1ccc(CS(=O)(=O)c2ccccc2C)o1	2.3	2.2	4.0	/	4.9	-2.2	/	/	GRK2 confirm 2=-2.1;FAM quench CP2=101.0
SMILES	procasp7 counter	proCasp3 act	GRK2 inh	Lipid droplet	VLA-4 inh	JMJD2C inh	GRK2 inh confirm	FAM quench CP1	others
O=C(Nc1ccc(S(=O)(=O)Nc2nccs2)cc1)c1cc(-c2ccccc2Cl)nc2ccccc12	8.8	4.6	1.0	/	-6.8	7.6	1.6	107.7
CCOc1ccc(OCCCC(=O)N(C)CC(=O)Nc2ccccc2Br)cc1	7.4	4.8	46.0*	/	4.1	-6.1	-2.0	105.8
COc1ccc(-n2cc([N+](=O)[O-])c(=O)c3ccc(Cl)cc32)cc1	-1.6	-4.4	0.0	/	-5.6	-6.3	/	/
O=C(CNc1cccc(F)c1)N1CCc2ccccc2C1	-8.5	7.2	51.0*	/	-2.9	-20.0	/	/	GRK2 confirm 2=24.6;FAM quench CP2=102.0
Cc1cccc(NC(=O)C2CC2c2ccccc2)c1C (stereo unspecified)	3.0	4.8	/	-12.7	17.0	3.1	/	/
CCC(CC)C(=O)Nc1nnc(S(=O)(=O)Nc2ccc(OC)cc2)s1	9.6	-1.4	1.0	/	7.7	7.5	/	/
COc1cc(OC)c(OC)cc1CNC(=O)c1ccc(COc2ccccc2)cc1	-4.1	-3.3	0.0	-11.9	3.8	3.5	/	/
O=C(COC(=O)COc1ccc2c(c1)CCC2)Nc1ccccc1C(F)(F)F	7.2	8.9	0.0	/	4.5	0.4	/	/
CCOC(=O)c1cccc(NC(=O)c2ccc(-n3cnnn3)cc2)c1	-3.0	-1.3	24.0	/	-11.6	9.7	-0.5	103.7
CC(Oc1ccccc1Cl)C(=O)N1CCOCC1 (stereo unspecified)	16.3	1.7	43.0*	-4.9	-2.7	-24.6	/	/	GRK2 confirm 2=2.5;FAM quench CP2=100.0
Cc1ccc(-n2nc(C)c(C(=O)Nc3cccc(C(=O)NC4CC4)c3)n2)c(C)c1	-1.6	-2.4	0.0	/	0.9	-8.0	-1.1	103.3
COc1ccc2nc(SCC(=O)Nc3ccc4c(c3)OCCO4)[nH]c2c1	5.7	4.9	75.0*	/	16.9	-3.5	98.6*	127.2	Aptamer quench=-29.3

Screens (PubChem BioAssay)
